# Shown are actives, neighbours in structure and some others; about 2.3% of the full set was active somewhere.
# NS3 helicase inh: blocks Hepatitis C virus NS3 helicase unwinding; NS3 helicase DNA unwinding, Cy5 molecular beacon fluorescence; inhibition, % at 10.9 µM; 290,000 tested, 0.56% active;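 active = inhibition above the mean of all tested compounds plus 3 SD, set per campaign, cut at about 35% in these data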;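 also: 0% = DMSO wells and 100% = thioflavine S control wells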
#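 assay system = NS3 helicase fragment of HCV | buffer or medium = MOPS pH 6.5, MgCl2, DTT, Tween20, BSA | timing = 60 min unwinding reaction at 25 °C after ATP addition | signal = Cy5 beacon fluorescence read at start and 1 h | read-out basis = % inhibition of unwinding | control set = low DMSO, high thioflavine S at 110 µM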
# ZTA counter: ZTA (EBV) inhibition in EBNA-1 counter-screen; P03206; ZTA-DNA binding, fluorescence polarization; inhibition, % at 11 µM; 320,000 tested, 0.15% active; AID 2234; in the data active = inhibition above about 33%
# Target sequence (P03206 whole entry, looked up): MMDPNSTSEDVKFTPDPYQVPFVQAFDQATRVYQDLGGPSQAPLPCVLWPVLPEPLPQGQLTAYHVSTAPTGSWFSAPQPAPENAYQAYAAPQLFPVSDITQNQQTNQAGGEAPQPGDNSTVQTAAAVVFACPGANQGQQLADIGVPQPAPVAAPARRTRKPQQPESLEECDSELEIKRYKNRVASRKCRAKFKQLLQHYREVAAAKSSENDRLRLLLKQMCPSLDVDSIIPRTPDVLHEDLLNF
# EBV gp42 inh: blocks Epstein-Barr virus glycoprotein 42 binding; Q1HVG2; Fluorescence polarization binding assay, mP read-out; inhibition, % (tested at 21.74 µM); 220,000 tested, 0.42% active; in the data active = inhibition above about 50%
# Target sequence (Q1HVG2 whole entry, looked up): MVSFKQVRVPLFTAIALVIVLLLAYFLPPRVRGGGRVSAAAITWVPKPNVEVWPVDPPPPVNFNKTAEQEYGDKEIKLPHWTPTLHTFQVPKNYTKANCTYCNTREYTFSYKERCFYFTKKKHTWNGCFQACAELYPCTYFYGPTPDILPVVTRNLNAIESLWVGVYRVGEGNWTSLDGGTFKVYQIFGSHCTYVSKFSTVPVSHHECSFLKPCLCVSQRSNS
# GPR7 antag: blocks human GPR7 receptor signaling; AID 1861; inhibition, % at 4.4 µM; P48145; 290,000 tested, 1.1% active; GPR7-expressing cells, fluorescence antagonist assay; in the data active = inhibition above about 16%, passing the limit was not always enough;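 also: cells stimulated with the agonist NPW; 0% = agonist with vehicle and 100% = vehicle without agonist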
# HCV core dimer: blocks dimerization of HCV core protein. TR-FRET GST/Flag-core106 dimerization, 1536-well. inhibition, % at 5 µM. 300,000 tested, 0.33% active. AID 1899;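 active = inhibition above the mean of all tested compounds plus 3 SD, set per screening campaign, cut at about 45% in these data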
#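 Test system: GST/Flag-tagged HCV core106 proteins; Medium: KF-containing HEPES buffer, pH 7.45, DTT, CHAPS, BSA; Times: compound-protein-antibody incubation 4 h at 22.5 °C; Detection: TR-FRET 671 and 617 nm emission; Benchmarks: wells lacking GST-core106 and wells with excess unlabelled core106.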
# EBNA-1 inhibitor: blocks EBNA-1 binding to DNA; EBNA-1 DNA binding, fluorescence polarization; inhibition, % at 14.8 µM; 300,000 tested, 0.34% active; AID 1950; in the data active = inhibition above about 28%
# GPR7 antag conf: confirmation of human GPR7 antagonists. inhibition, % at 4.4 µM. GPR7-expressing cells, calcium fluorescence antagonist mode. 2,400 tested, 52% active. shares compounds with GPR7 antag. AID 1952; in the data active = inhibition above about 24%;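 also: stimulated with the GPR7 agonist NPW; 0% = agonist plus vehicle and 100% = vehicle alone without agonist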
# MCHR1 antagonist: MCHR1 (human) antagonism in GPR7 counter-screen | shares compounds with GPR7 antag | MCHR1-expressing cells, fluorescence antagonist assay | inhibition, % at 4.4 µM | 2,400 tested, 62% active | AID 2148; in the data active = inhibition above about 22%;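 also: 0% = vehicle with agonist and 100% = vehicle without agonist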
# * = called active by the depositor; . = no result shown; ! = a repeat was not active.
SMILES,NS3 helicase inh,ZTA counter,EBV gp42 inh,GPR7 antag,HCV core dimer,EBNA-1 inhibitor,GPR7 antag conf,MCHR1 antagonist
COc1ccccc1CNC(=O)c1csc(Cc2ccc(Cl)cc2)n1,-12,4,-6,29*,18,7,22,45*
COc1ccnc(Oc2ccc(F)cc2)c1C(=O)N/C=N/OCc1ccc(F)cc1,-6,-2,-25,.,-6,5,.,13
CCSc1nccc(-c2nn(-c3ccc(C)cc3)ccc2=O)n1,10,2,14,23*,3,2,10,25*
O=C(Cc1ccc(S(=O)(=O)N2CCCCC2)s1)Nc1ccc(F)cc1F,2,-6,-26,35*,16,13,20,19
C/C(=N\NC(=O)CCn1nnc2ccccc21)c1ccco1,5,13,-11,21*,-1,1,-6,11
Cc1ccc(S(=O)(=O)N(C)C)cc1NC(=S)NNC(=O)C(N)=O,3,1,1,-5,2,-6,.,.
Cc1ccc(Cl)cc1N1CCN(C(=O)C2CCC(=O)N(C3CCCCCC3)C2)CC1 (centres undefined),-17,-2,.,26*,2,5,37*,55*
O=C(Nc1cccc(S(=O)(=O)Nc2ccc(Cl)cc2)c1)c1ccc(Cl)nc1,-2,-6,-6,24*,-8,-3,66*,70*
Cc1ccc2c(c1)[C@@H]1CN(C)CC[C@@H]1N2S(=O)(=O)c1ccc([N+](=O)[O-])cc1,-16,-8,-4,29*,-3,-3,-10,18
Cc1cc(C)cc(NC(=O)c2ccc(NC3=NC4CS(=O)(=O)CC4S3)cc2)c1 (centres undefined),-2,-4,.,-2,-9,-9,.,.
CC(=O)Nc1ccc(/C=N/N2C(=O)NC(C)(c3ccc(OC(F)F)cc3)C2=O)cc1 (centres undefined),1,-4,3,39*,-3,11,98*,99*
O=C(COc1ccccc1)Nc1nnc(-c2ccc3c(c2)CCCC3)o1,2,3,-11,-13,6,6,.,.
c1ccc(CNCCC(Cc2ccccc2)c2ccco2)cc1 (centres undefined),-58,0,-15,23*,2,-7,28*,35*
NS(=O)(=O)c1ccc(NC(=O)COC(=O)C23CC4CC(CC(C4)C2)C3)cc1,5,0,-11,-1,0,1,.,.
C=CCn1c(CCCNC(=O)c2ccccc2OC)nc2ccccc21,-3,-11,5,-5,-5,8,.,.
Cc1cc2[nH]c(=O)c(=O)[nH]c2cc1S(=O)(=O)NCc1ccc(Cl)cc1,0,6,.,8,-1,2,.,.
CCC1Oc2ccc(C)cc2N(CC(=O)NCc2cccc(OC)c2)C1=O (centres undefined),10,-19,-14,24*,-3,0,14,23*
CN(C(=O)c1cc([N+](=O)[O-])ccc1N1CCCC1)C1CCCCC1,-1,-5,.,34*,2,-4,29*,24*
CCSc1nc(-c2ccc(OC)cc2)cc(-c2ccccc2)c1C#N,-4,14,-18,-12,16,-2,.,.
O=C(O)c1ccc(C(=O)C(=O)c2ccccc2)cc1,14,-10,-4,-11,0,-17,.,.
CC(=O)c1c(C)[nH]c(C(=O)Nc2cccc(C(F)(F)F)c2)c1C,24,4,.,33*,1,-7,4,59*
COc1cc(NC(=O)CN2CCN(c3ccccc3F)CC2)c(C)cc1[N+](=O)[O-],-7,-14,0,22*,-2,-14,-13,-6
O=C(NC(=S)NCc1nc2ccccc2[nH]1)c1ccccc1F,6,-12,-12,-12,1,-4,.,.
O=C1N=c2ccccc2=C1c1sc(Nc2cccc(O)c2)nc1O,-11,-8,.,19,-8,-7,.,.
CCCCCCCCCCOC(=O)Cn1c(COc2ccc(OC)cc2)[n+](C)c2ccccc21,-59,-3,.,79*,-4,0,78*,83*
SMILES,NS3 helicase inh,ZTA counter,EBV gp42 inh,GPR7 antag,HCV core dimer,EBNA-1 inhibitor,GPR7 antag conf,MCHR1 antagonist
O=C(Nc1nc2c(F)cc(F)cc2s1)C1CC1,0,7,.,23*,24,11,20,34*
Cc1c(NS(=O)(=O)c2ccc3c(c2)NC(=O)CC(=O)N3)cccc1[N+](=O)[O-],-2,-7,.,-1,-6,-5,.,.
CCOC(=O)C1CCN(c2ncnc3c2nnn3Cc2ccccc2Cl)CC1,-2,3,-9,22*,-1,8,26*,29*
O=C(O)c1ccc(N/N=C/c2ccc(-c3cccc(Cl)c3)o2)cc1,-8,-4,-7,-1,-2,5,.,.
CC1CCc2cc(F)ccc2N1C(=O)c1cccnc1 (centres undefined),1,3,.,26*,-6,-19,-5,1
CN1CCC(=O)N(CCSc2ccc(Br)cc2)CC1,.,-13,-30,.,2,-2,.,.
CCOC(=O)c1cn[nH]c1NC(=S)Nc1ccc(OC)cc1,10,-13,-12,30*,-1,6,26*,21
COc1cc2c(cc1OC)C(c1cc3cccc(C)c3[nH]c1=O)N(C(=O)c1ccco1)CC2 (centres undefined),0,7,.,-4,5,3,.,.
CCc1cccc(CC)c1NC(=O)CN1CC(C)SC1=NC1CCCCC1 (centres undefined),-17,7,-14,38*,-3,-5,55*,33*
CC1Cc2ccccc2C(CCc2ccccc2)=N1 (centres undefined),-3,-12,.,-10,-8,-7,.,.
N#CC1=C(N)OC2=C(C(=O)CC(c3ccco3)C2)C1c1ccc(OCc2c(F)cccc2Cl)cc1 (centres undefined),30,-19,-11,13,36,9,.,.
CCOC(=O)c1ccc(NC(=O)COc2ccccc2CNCCc2ccccc2)cc1,-69,2,1,31*,3,3,47*,73*
N#Cc1ccc(CN2CCN(CC(=O)NCCc3ccc(Cl)cc3Cl)CC2)cc1,-80,-7,.,22*,1,6,31*,8
Cc1csc(NC(=O)CSc2nnc(-c3ccccc3)o2)n1,-6,-1,3,-6,6,-4,.,.
COc1cc(C(=O)N/N=C/c2coc3ccc(Cl)cc3c2=O)ccc1O,31,2,.,31*,0,-11,-7,-1
CN(C)c1ccc(/C=C(\C#N)c2ccccn2)cc1,-7,1,-73,30*,-11,4,9,47*
CN1/C(=C\C(=O)COC(=O)Cn2nnc(-c3ccccc3)n2)C(C)(C)c2ccccc21,-1,-3,-38,26*,6,0,18,38*

# Compound activity: PubChem BioAssay, several laboratories
